CRFR2-BP antag: antagonists of CRF-BP/CRF-R2 complex, primary screen, cell-based, HEK293, calcium dye fluorescence, uHTS. inhibition, % at 11.8 µM. CRF-induced calcium fluorescence. 0.59% of 350,000 active;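 active means inhibition of the ligand-induced calcium signal above about 50% at the single tested concentration, limit read from the data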
Rpn11 inh: Rpn11 (PSMD14) deubiquitinase inhibitors, primary screen, biochemical, fluorescence polarization, uHTS | human 26S proteasome, Ub4-pepOG fluorescence polarization; 20S core pre-blocked with epoxomicin | AID 588493, 2011 | 0.59% of 360,000 active | calls only at 20 µM;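 active means inhibition at 20 µM, scaled to each plate's controls, above about 33%, limit read from the data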
CSN deneddyl inh: inhibitors of CSN-mediated cullin deneddylation, primary screen, biochemical, fluorescence polarization, uHTS; COP9 signalosome complex subunit 5 (Homo sapiens), Q92905; Purified CSN, SCF-Nedd8-OG deneddylation; inhibition, % at 12.5 µM; 0.38% of 360,000 active; AID 651999, 2013;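 active means pattern-corrected inhibition above about 35%, with an unprinted fluorescence ratio check between 0.5 and 1.5, limit read from the data, passing the limit was not always enough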
Target sequence (Q92905 whole entry, looked up, one chain of several): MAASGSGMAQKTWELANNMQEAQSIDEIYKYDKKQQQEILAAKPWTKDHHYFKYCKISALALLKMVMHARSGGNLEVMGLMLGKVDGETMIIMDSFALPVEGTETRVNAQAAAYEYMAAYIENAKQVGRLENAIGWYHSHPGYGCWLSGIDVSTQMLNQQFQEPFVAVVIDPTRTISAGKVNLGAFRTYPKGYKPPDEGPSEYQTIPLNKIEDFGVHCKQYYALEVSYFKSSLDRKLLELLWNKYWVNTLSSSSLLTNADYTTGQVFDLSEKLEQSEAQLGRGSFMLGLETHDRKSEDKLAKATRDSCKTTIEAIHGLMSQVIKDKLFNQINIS
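Assay system: Purified human Csn5 enzyme expressed in HEK293T cells | Amount: Enzyme 0.24 nM | Measured by: Fluorescence polarization readout | Medium: Tris/NaCl/DTT buffer, pH 7.5 | Compound dosing: One concentration, 12.5 µM, 0.25% DMSO | Times: 90 min incubation of compound, enzyme and substrate at room temperature | Control set: no-enzyme wells high, enzyme-with-substrate wells low | Read-out: % inhibition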
TPT1 inhibitor: Candida albicans TPT1 enzyme inhibitors, primary screen, biochemical, fluorescence polarization; tRNA 2'-phosphotransferase TPT1 (Candida albicans SC5314); recombinant caTPT1, FP RNA substrate dephosphorylation; AID 1962, 2009; inhibition, % at 5 µM; 0.81% of 300,000 active;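 active means inhibition above the mean of all tested compounds plus 3 SD, set per screening campaign, cut at about 24% in these data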
CRFBP-R2 agonist: agonists of CRF-BP/CRF-R2 complex, primary screen, cell-based, HEK293, calcium dye fluorescence, uHTS | CRF-binding protein / CRF receptor 2 complex (human) | calcium dye fluorescence (FLIPR); percent of saturating CRF peptide response | activation, % at 13.2 µM | 0.46% of 350,000 active | AID 588473, 2011;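 active means activation of at least 50%, plus an integration ratio under a set limit after plate pattern correction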
HNF4A DNA FP: change in binding of human HNF4A to DNA, primary screen, biochemical, fluorescence polarization, FITC-DNA | Hepatocyte nuclear factor 4-alpha (Homo sapiens), P41235 | 1 h | AID 1224865, 2016 | 0.3% of 360,000 active | activity change, % at 10 µM; in the data active means activity change above about 30%, passing the limit was not always enough
Hits are given with their value; . = inactive; / = no result given; + = active, no number. A selection: hits, their analogues and other compounds. The true share with any hit is near 2.3%.

SMILES	CRFR2-BP antag	Rpn11 inh	CSN deneddyl inh	TPT1 inhibitor	CRFBP-R2 agonist	HNF4A DNA FP
O=C(C1CCN(C2CCN(CC3CC=CCC3)CC2)CC1)N1CCOCC1 (stereo not given)	86	.	.	.	.	.
CCOc1ccc(C2C(C#N)=C(N)N3C(=C2C#N)Sc2ccccc23)cc1 (stereo not given)	.	.	.	.	92.7	.
COc1ccc(C(=O)N(c2ccccc2)C2C=CS(=O)(=O)C2)cc1 (stereo not given)	52	.	.	.	.	.
O=C(CSc1n[nH]c(=O)[nH]c1=O)N/N=C/c1ccccc1	.	.	.	.	.	.
N#Cc1c(-c2ccccc2)cc(C2CC2)nc1N	.	.	.	.	.	.
CCn1c(SCc2nc3scc(-c4ccccc4)c3c(=O)[nH]2)nnc1-c1cccs1	.	.	.	.	.	.
CCOC(=O)/C(=C/C=C1\Sc2cc(C)c(C)cc2N1CC)C(C)=O	.	/	.	/	156	.
CC1(C)CC(=O)C2=C(C1)N(Cc1ccco1)C(=O)C2(O)C(F)(F)F (stereo not given)	94	.	.	.	.	.
COc1ccc(CNC(=O)CCc2nc3cc(S(=O)(=O)N(C)C)ccc3n2C)cc1OC	64	.	.	.	.	.
O=S(=O)(c1cccs1)n1nnc2ccccc21	.	.	.	.	.	.
COc1cc(/C=C(/C#N)c2nc3ccccc3[nH]2)ccc1OCC(=O)Nc1ccccc1C	.	.	.	.	.	.
COc1ccc(C(=O)N/N=C\c2ccc(OC)c(COc3ccccc3Br)c2)c(OC)c1	.	.	.	.	.	.
Cc1ccc(C(=O)NCCN(C)C)c(C)c1	.	.	.	.	.	.
O=C(O)C(=O)/C(=C\c1ccccc1)c1ccc2ccccc2n1	.	.	.	30	.	.
O=S(=O)(NC1=NCCC1)c1cccs1	.	.	.	.	.	.
C[C@H](O)[C@@H]1C(=O)N2CCc3ccc(N4CCN(C)CC4)cc3[C@@H]2C[C@@H]1N(C)C(=O)c1ccc(C#N)cc1	.	.	.	/	.	.
O=C(c1cccc(C(F)(F)F)c1)C1CCCN(C(=O)C2CCOCC2)C1 (stereo not given)	.	.	.	.	.	.
Cc1cc(N2CCOCC2)nc(NCc2ccccc2)n1	.	.	.	.	121.8	.
Cc1onc(-c2ccccc2Cl)c1C(=O)NCc1ccco1	.	.	49	.	.	.
c1ccc(-c2noc(CN3CCN(c4cnccn4)CC3)n2)cc1	74	.	.	.	.	.
CCN1/C(=C/C=C/C=C/c2sc3ccccc3[n+]2CC)Sc2ccccc21	/	/	/	.	/	/
CCC(=O)Oc1ccc(C(=O)Nc2ccc3c(c2)C(=O)N(C2CCCCC2)C3=O)cc1	.	.	.	.	.	39
N#C/C(=C(/O)c1ccccc1F)c1nc2cc(C(F)(F)F)ccc2s1	.	+	.	.	.	.
CNc1nc(-c2c[nH]c3ccccc23)cs1	.	.	.	.	.	.
Cc1ccc(C)n1-c1sc2c(c1C(=O)O)CCCC2	.	.	39	.	.	.
SMILES	CRFR2-BP antag	Rpn11 inh	CSN deneddyl inh	TPT1 inhibitor	CRFBP-R2 agonist	HNF4A DNA FP
COc1ccc(NC(=O)Nc2cc3oc4ccccc4c3cc2OC)cc1	.	.	.	.	.	.
Cc1ccc(/C=C/C(=O)c2ccccc2O)cc1	.	.	.	.	.	.
CCN(CC(=O)Nc1cc(Cl)ccc1C)CC(=O)NC1CC1	.	.	.	/	.	.
O=C(Nc1ccc([N+](=O)[O-])cc1Cl)c1cc(Cl)ccc1O	87	.	.	.	61	.
COC(=O)C(C#N)c1nc2ccccc2nc1N1CCN(Cc2ccc3c(c2)OCO3)CC1 (stereo not given)	/	/	/	.	/	/
Cc1ccc(S(=O)(=O)n2nnc3ccccc32)c(C)c1C	93	.	.	.	.	.
Cc1cc(N2CCOCC2)nc(N)n1	.	.	.	.	164.3	.
CCOC(=O)C1=NN(C(=O)c2ccc(OC)cc2)C(O)(c2ccc(Cl)cc2)C1 (stereo not given)	.	.	.	.	79.9	.
COc1cc(-c2cc(=O)c3c(C)cc(O)cc3o2)cc(OC)c1OC	.	.	.	/	.	.
N#C/C(=C\c1ccccc1[N+](=O)[O-])C(=O)NC1CCCCC1	.	.	.	.	100	.
COC(=O)c1c(NC(=O)c2ccco2)sc2c1CCN(C(C)C)C2	.	.	.	.	52	.
Cc1ccc(C(=O)CSC2=C(C#N)C(c3ccco3)CC(=O)N2)c(C)c1 (stereo not given)	.	.	.	.	57	.
CC1(C)C(=O)Nc2ccccc2N1C(=O)CN1C(=O)C(=O)N(C2CCCC2)C1=O	.	.	.	.	.	.
CCCCCN(C(=O)CCC(=O)OCC(=O)c1ccc(C(C)CC)cc1)c1c(N)n(CCCC)c(=O)[nH]c1=O (stereo not given)	.	.	.	.	.	.
COc1cc(Br)c(/C=C/c2ccc3cccc(O)c3n2)cc1OC	.	.	.	.	.	.
Cc1cccc(S(=O)(=O)c2c(N)n(Cc3ccco3)c3nc4ccccc4nc23)c1	.	/	.	.	96.9	.
O=[N+]([O-])c1ccc2nc(-c3ccccc3)cc(-c3ccccc3)c2c1	.	.	.	.	.	.
CC1CCN(C(=O)C2CCN(S(=O)(=O)c3cc(Cl)ccc3Cl)CC2)CC1	.	.	.	.	.	.
O=c1oc(CCO)cc2ccc(Br)cc12	66	.	.	/	.	.
COc1ccc(/C=C2\SC(=O)N(CCCC(=O)Nc3ccc(C(=O)O)cc3)C2=O)cc1OC	.	.	.	.	.	.
Cc1cc(-n2c(C)cc(C(=O)CSc3nc4ccccc4c(=O)n3Cc3ccco3)c2C)no1	.	.	.	.	68.2	.
COC(=O)c1ccc(CN2C(=O)C(C)N(C(=O)c3c(F)cccc3F)c3ccccc32)cc1 (stereo not given)	58.4	.	.	.	.	.
O=C(NC1CCCC1)C1CCC(CNS(=O)(=O)c2ccc(F)cc2)CC1 (stereo not given)	88.9	.	.	.	.	.
C/C=C(/C)C(=O)O[C@@H]1Cc2c(ccc3ccc(=O)oc23)OC1(C)C	.	.	.	/	.	.
CCc1ccc(S(=O)(=O)NCC2(N3CCOCC3)CCCCC2)cc1	.	.	.	/	54	.
Cc1ccc(S(=O)(=O)N2CCN(C(=O)COc3ccc(C)nc3[N+](=O)[O-])CC2)c(C)c1	78	.	.	.	.	.
COc1ccc(-c2nnc(SCc3csc(N)n3)n2C)cc1	.	.	.	.	.	37

Screens (PubChem BioAssay)
